Reference: ChEMBL document CHEMBL1153726, “Synthesis and anticancer activity of sclerophytin-inspired hydroisobenzofurans” (Bioorg Med Chem Lett, 2009)

Columns and labels:
Assay type in all cases: functional
[1] = test system: NCI-H226; experiment: Growth inhibition of human NCI-H226 cells at 1 nM after 96 hrs by MTT assay; parameters: scale not given: the % may be the effect or the level left
[2] = test system: TK-10; experiment: Growth inhibition of human TK10 cells at 1 nM after 96 hrs by MTT assay; parameters: scale not given: the % may be the effect or the level left
[3] = test system: RXF 393; experiment: Growth inhibition of human RXF393 cells after 96 hrs by MTT assay; conditions: RXF 393, 96 h
Procedure, shortened: (§1)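 Tested in the NCI 60-cell-line panel in five-dose format; GI50 and LC50 values reported for each cell line.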

[4] = test system: NCI/ADR-RES; experiment: Growth inhibition of human NCI/ADR-RES cells at 100 nM after 96 hrs by MTT assay; parameters: scale not given: the % may be the effect or the level left
[5] = test system: MCF7; experiment: Growth inhibition of human MCF7 cells at 10 uM after 96 hrs by MTT assay; parameters: scale not given: the % may be the effect or the level left
[6] = test system: COLO 205; experiment: Growth inhibition of human COLO205 cells at 10 uM after 96 hrs by MTT assay; parameters: scale not given: the % may be the effect or the level left
[7] = test system: A549; experiment: Growth inhibition of human A549 cells at 100 nM after 96 hrs by MTT assay; parameters: scale not given: the % may be the effect or the level left
[8] = test system: NCI-H23; experiment: Growth inhibition of human NCI-H23 cells at 1 nM after 96 hrs by MTT assay; parameters: scale not given: the % may be the effect or the level left
[9] = test system: U-251; experiment: Growth inhibition of human U251 cells at 10 uM after 96 hrs by MTT assay; parameters: scale not given: the % may be the effect or the level left
[10] = test system: SNB-19; experiment: Growth inhibition of human SNB19 cells at 10 nM after 96 hrs by MTT assay; parameters: scale not given: the % may be the effect or the level left
[11] = test system: NCI-H322M; experiment: Growth inhibition of human NCI-H322M cells at 1 nM after 96 hrs by MTT assay; parameters: scale not given: the % may be the effect or the level left
[12] = test system: COLO 205; experiment: Growth inhibition of human COLO205 cells at 100 nM after 96 hrs by MTT assay; parameters: scale not given: the % may be the effect or the level left
[13] = test system: UACC-62; experiment: Growth inhibition of human UACC62 cells at 10 nM after 96 hrs by MTT assay; parameters: scale not given: the % may be the effect or the level left
[14] = test system: K562; experiment: Growth inhibition of human K562 cells at 1 nM after 96 hrs by MTT assay; parameters: scale not given: the % may be the effect or the level left
[15] = test system: TK-10; experiment: Growth inhibition of human TK10 cells at 100 nM after 96 hrs by MTT assay; parameters: scale not given: the % may be the effect or the level left
[16] = test system: SK-MEL-28; experiment: Growth inhibition of human SK-MEL-28 cells at 1 nM after 96 hrs by MTT assay; parameters: scale not given: the % may be the effect or the level left
[17] = test system: HCT-116; experiment: Growth inhibition of human HCT116 cells at 10 uM after 96 hrs by MTT assay; parameters: scale not given: the % may be the effect or the level left
[18] = test system: NCI/ADR-RES; experiment: Growth inhibition of human NCI/ADR-RES cells at 10 nM after 96 hrs by MTT assay; parameters: scale not given: the % may be the effect or the level left
[19] = test system: MDA-MB-468; experiment: Growth inhibition of human MDA-MB-468 cells at 100 nM after 96 hrs by MTT assay; parameters: scale not given: the % may be the effect or the level left
[20] = test system: COLO 205; experiment: Growth inhibition of human COLO205 cells at 1 nM after 96 hrs by MTT assay; parameters: scale not given: the % may be the effect or the level left
[21] = test system: SW-620; experiment: Growth inhibition of human SW620 cells at 1 uM after 96 hrs by MTT assay; parameters: scale not given: the % may be the effect or the level left
[22] = test system: PC-3; experiment: Growth inhibition of human PC3 cells at 10 nM after 96 hrs by MTT assay; parameters: scale not given: the % may be the effect or the level left
[23] = test system: SK-MEL-28; experiment: Growth inhibition of human SK-MEL-28 cells at 100 nM after 96 hrs by MTT assay; parameters: scale not given: the % may be the effect or the level left
[24] = test system: UACC-257; experiment: Growth inhibition of human UACC257 cells at 1 uM after 96 hrs by MTT assay; parameters: scale not given: the % may be the effect or the level left
[25] = test system: Malme-3M; experiment: Growth inhibition of human MALME-3M cells at 100 nM after 96 hrs by MTT assay; parameters: scale not given: the % may be the effect or the level left
[26] = test system: HL-60(TB); experiment: Growth inhibition of human HL-60(TB) cells at 100 nM after 96 hrs by MTT assay; parameters: scale not given: the % may be the effect or the level left
[27] = test system: OVCAR-5; experiment: Growth inhibition of human OVCAR5 cells at 1 uM after 96 hrs by MTT assay; parameters: scale not given: the % may be the effect or the level left
[28] = test system: T47D; experiment: Growth inhibition of human T47D cells after 96 hrs by MTT assay; procedure, shortened: as §1
[29] = test system: NCI-H460; experiment: Growth inhibition of human NCI-H460 cells at 10 uM after 96 hrs by MTT assay; parameters: scale not given: the % may be the effect or the level left
[30] = test system: SK-OV-3; experiment: Growth inhibition of human SKOV3 cells at 1 nM after 96 hrs by MTT assay; parameters: scale not given: the % may be the effect or the level left
[31] = test system: SNB-19; experiment: Growth inhibition of human SNB19 cells at 1 uM after 96 hrs by MTT assay; parameters: scale not given: the % may be the effect or the level left
[32] = test system: SW-620; experiment: Growth inhibition of human SW620 cells at 1 nM after 96 hrs by MTT assay; parameters: scale not given: the % may be the effect or the level left
[33] = test system: NCI-H460; experiment: Growth inhibition of human NCI-H460 cells at 100 nM after 96 hrs by MTT assay; parameters: scale not given: the % may be the effect or the level left
[34] = test system: SK-MEL-28; experiment: Growth inhibition of human SK-MEL-28 cells at 10 nM after 96 hrs by MTT assay; parameters: scale not given: the % may be the effect or the level left
[35] = Growth inhibition of human Hs 578T cells at 1 nM after 96 hrs by MTT assay; parameters: scale not given: the % may be the effect or the level left
[36] = test system: HCT-15; experiment: Growth inhibition of human HCT15 cells at 10 uM after 96 hrs by MTT assay; parameters: scale not given: the % may be the effect or the level left
[37] = test system: IGROV-1; experiment: Growth inhibition of human IGROV1 cells at 10 nM after 96 hrs by MTT assay; parameters: scale not given: the % may be the effect or the level left
[38] = test system: CAKI-1; experiment: Growth inhibition of human Caki1 cells at 10 uM after 96 hrs by MTT assay; parameters: scale not given: the % may be the effect or the level left
[39] = test system: UACC-62; experiment: Growth inhibition of human UACC62 cells at 100 nM after 96 hrs by MTT assay; parameters: scale not given: the % may be the effect or the level left
[40] = test system: MCF7; experiment: Growth inhibition of human MCF7 cells at 10 nM after 96 hrs by MTT assay; parameters: scale not given: the % may be the effect or the level left
[41] = test system: OVCAR-8; experiment: Growth inhibition of human OVCAR8 cells at 10 nM after 96 hrs by MTT assay; parameters: scale not given: the % may be the effect or the level left
[42] = test system: SF-295; experiment: Growth inhibition of human SF295 cells at 1 uM after 96 hrs by MTT assay; parameters: scale not given: the % may be the effect or the level left
[43] = test system: NCI/ADR-RES; experiment: Growth inhibition of human NCI/ADR-RES cells at 1 nM after 96 hrs by MTT assay; parameters: scale not given: the % may be the effect or the level left
[44] = test system: SK-OV-3; experiment: Growth inhibition of human SKOV3 cells after 96 hrs by MTT assay; conditions: SK-OV-3, 96 h; procedure, shortened: as §1
[45] = test system: HL-60(TB); experiment: Growth inhibition of human HL-60(TB) cells after 96 hrs by MTT assay; conditions: HL-60, 96 h
[46] = test system: OVCAR-4; experiment: Growth inhibition of human OVCAR4 cells at 1 nM after 96 hrs by MTT assay; parameters: scale not given: the % may be the effect or the level left
[47] = read-out: LC50 (the source's name)
[48] = read-out: Log10GI50 (converted)
[49] = read-out: Log10LC50 (converted)

C=C(C)[C@H]1CC=C(C)C2=CO[C@@H](c3ccccc3F)[C@@H]21
Activity [1]: 96% | Activity [2]: 84% | GI50 ([3]; read-out: GI50): 7 µM | CC50 [3, 47]: 64.7 µM | GI50 [3, 48]: 6.92 µM | CC50 [3, 49]: 64.6 µM | TGI ([3]; read-out: Log10TGI (converted)): 24 µM | TGI ([3]; read-out: TGI): 23.9 µM | Activity [4]: 82% | Activity [5]: 93.7% | Activity [6]: 101.29% | Activity [7]: 95% | Activity [8]: 98% | Activity [9]: 97.35% | Activity [10]: 89% | Activity [11]: 95% | Activity [12]: 92% | Activity [13]: 81% | Activity [14]: 101% | Activity [15]: 92% | Activity [16]: 98% | Activity [17]: 71.81% | Activity [18]: 97% | Activity [19]: 57% | Activity [20]: 101% | Activity [21]: 23% | Activity [22]: 89% | Activity [23]: 93% | Activity [24]: 44% | Activity [25]: 74% | Activity [26]: 92% | Activity [27]: 126% | GI50 ([28]; read-out: GI50): 2240 nM | CC50 [28, 47]: > 100 µM | GI50 [28, 48]: 2240 nM | CC50 [28, 49]: > 100 µM | TGI ([28]; read-out: Log10TGI (converted)): 11 µM | TGI ([28]; read-out: TGI): 11.1 µM | Activity [29]: 92.68% | Activity [30]: 98% | Activity [31]: 54% | Activity [32]: 96% | Activity [33]: 82% | Activity [34]: 93% | Activity [35]: 83% | Activity [36]: 103.41% | Activity [37]: 85% | Activity [38]: -25% | Activity [39]: 73% | Activity [40]: 103% | Activity [41]: 97% | Activity [42]: 30% | Activity [43]: 105% | GI50 ([44]; read-out: GI50): 12.3 µM | CC50 [44, 47]: > 100 µM | GI50 [44, 48]: 12.3 µM | CC50 [44, 49]: > 100 µM | TGI ([44]; read-out: Log10TGI (converted)): 38.9 µM | TGI ([44]; read-out: TGI): 39.3 µM | GI50 ([45]; read-out: GI50): 2080 nM | CC50 [45, 47]: 35.5 µM | GI50 [45, 48]: 2090 nM | CC50 [45, 49]: 35.5 µM | TGI ([45]; read-out: Log10TGI (converted)): 5.01 µM | TGI ([45]; read-out: TGI): 4.97 µM | Activity [46]: 91%
